Measured values as given in ChEMBL document CHEMBL1143331, “The synthesis and structure-activity relationship of substituted N-phenyl anthranilic acid analogs as amyloid aggregation inhibitors” (Bioorg Med Chem Lett, 2009).
Activity calls are given as the source filed them. The rule behind the calls is not given here.

Experiments:
[1] = Inhibition of amyloid beta (1 to 40) aggregation by beta amyloid self seeding radioassay
How it was run: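 Aβ(1-40) at 30 μM unlabeled, plus a tracer amount of 125I-Aβ(1-40), incubated with compound in 50 mM NaPi, 150 mM NaCl, 1 M urea, 0.02% w/v NaN3, pH 7.5. Radiolabeled fibrils retained on a 0.2 µm filter were measured. Eight compound concentrations were tested, and IC50 was taken by logit transformation of the titration curves. Values are the average of two separate experiments.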

[2] = Inhibition of amyloid beta (1 to 40) aggregation by beta amyloid self seeding thioflavin T assay
How it was run: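 Compound was incubated with 30 μM Aβ(1-40) in 50 mM NaPi, 150 mM NaCl, 1 M urea, 0.02% w/v NaN3, pH 7.5. Thioflavin T at 5 µM was added after fibril formation, and fluorescence was read as β-sheet fibril content. IC50 came from eight concentrations by logit transformation of the titration curves. Values are the mean of two separate experiments.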

[3] = Inhibition of amyloid beta (1 to 40) aggregation assessed as appearance of smaller fragmented amyloid beta species at 50 uM by atomic force microscopy study
Mus musculus [4] = assay: Reduction in mean senile plaque area in Tg2576 mouse overexpressing human betaAPP695SWE at 200 mg/kg/day, po administered with chow; type: functional; set-up: scale not given: the % may be the effect or the level left
Mus musculus [5] = assay: Reduction in senile plaque load in Tg2576 mouse overexpressing human betaAPP695SWE at 200 mg/kg/day, po administered with chow for 7 months; type: functional; set-up: scale not given: the % may be the effect or the level left
Mus musculus [6] = assay: Reduction in mean senile plaque area in Tg2576 mouse overexpressing human betaAPP695SWE at 60 mg/kg/day, po administered with chow; type: functional; set-up: scale not given: the % may be the effect or the level left
Mus musculus [7] = assay: Reduction in senile plaque load in Tg2576 mouse overexpressing human betaAPP695SWE at 60 mg/kg/day, po administered with chow for 3 months; type: functional; set-up: scale not given: the % may be the effect or the level left
Mus musculus [8] = assay: Reduction in senile plaque load in Tg2576 mouse overexpressing human betaAPP695SWE at 60 mg/kg/day, po administered with chow for 7 months; type: functional; set-up: scale not given: the % may be the effect or the level left

| Compound | IC50 [1] | IC50 [2] | also measured |
| --- | --- | --- | --- |
| O=C(O)c1cccnc1Nc1ccc(CCCc2ccc(Cl)c(Cl)c2)cc1 | 60 µM | 5 µM | – |
| O=C(O)c1ccccc1Nc1ccc(CCCc2ccccc2Cl)cc1 | 6 µM | 2 µM | – |
| O=C(O)c1cc(F)ccc1Nc1ccc(CCCc2ccc(Cl)c(Cl)c2)cc1 | 86 µM | 1 µM | – |
| O=C(O)c1ccccc1Nc1ccc(CCc2ccc(F)c(C(F)(F)F)c2)cc1 | > 100 µM | 2 µM | – |
| O=C(O)c1ccccc1Nc1ccc(CCc2ccccc2)cc1 | 60 µM | 10 µM | – |
| O=C(O)c1ccccc1Nc1ccc(CCc2cccc(F)c2)cc1 | > 100 µM | 70 µM | – |
| Cc1ccc(CCc2ccc(Nc3ccccc3C(=O)O)cc2)cc1Cl | 88 µM | 1 µM | – |
| Cc1ccc(CCc2ccc(Nc3ccc([N+](=O)[O-])cc3C(=O)O)cc2)cc1C | 12 µM | 2 µM | – |
| COc1ccc(CCc2ccc(Nc3ccccc3C(=O)O)cc2)cc1 | > 100 µM | > 100 µM | – |
| O=C(O)c1cc([N+](=O)[O-])ccc1Nc1ccc(CCc2ccc(Cl)cc2Cl)cc1 | 17 µM | 4 µM | – |
| CCN(CC)c1ccc(CCCc2ccc(Nc3ccccc3C(=O)O)cc2)cc1 | 3 µM | 1 µM | – |
| Cc1ccc(Nc2ccc(CCCc3ccc(Cl)c(Cl)c3)cc2)c(C(=O)O)c1 | > 100 µM | > 100 µM | – |
| Cc1ccc(CCCc2ccc(Nc3ccc(F)cc3C(=O)O)cc2)cc1C | > 100 µM | 1 µM | – |
| O=C(O)c1cc([N+](=O)[O-])ccc1Nc1ccc(CCc2ccc(F)c(F)c2)cc1 | 41 µM | 4 µM | – |
| O=C(O)c1cc([N+](=O)[O-])ccc1Nc1ccc(CCc2ccc(Cl)c(Cl)c2)cc1 | 43 µM | 0.5 µM | – |
| O=C(O)c1ccccc1Nc1ccc(CCCc2ccc(Cl)cc2Cl)cc1 | 2 µM | 2 µM | – |
| O=C(O)c1ccccc1Nc1ccc(CCc2ccc(F)c(F)c2)cc1 | > 100 µM | 2 µM | – |
| O=C(O)c1cc([N+](=O)[O-])ccc1Nc1ccc(CCN2CCC3CCCCC3C2)cc1 (stereo not given) | 5 µM | 1 µM | – |
| Cc1ccc(CCCc2ccc(Nc3ccccc3C(=O)O)cc2)cc1C | 6 µM | 3 µM | – |
| Cc1ccc(Nc2ccc(CCCc3ccc(C)c(C)c3)cc2)c(C(=O)O)c1 | 16 µM | 3 µM | – |
| O=C(O)c1ccccc1Nc1ccc(CCCc2ccc(F)c(C(F)(F)F)c2)cc1 | 5 µM | 3 µM | – |

| Compound | IC50 [1] | IC50 [2] | also measured |
| --- | --- | --- | --- |
| O=C(O)c1cccc(Nc2ccc(CCc3ccc(Cl)c(Cl)c3)cc2)c1 | > 100 µM | 10 µM | – |
| O=C(O)c1cc([N+](=O)[O-])ccc1Nc1ccc(CCc2ccc(Cl)cc2)cc1 | 15 µM | 0.4 µM | – |
| O=C(O)c1ccc(C(F)(F)F)cc1Nc1ccc(CCc2ccc(Cl)c(Cl)c2)cc1 | 27 µM | 4 µM | – |
| CCN(CC)c1ccc(Nc2ccc(CCc3ccc(Cl)c(Cl)c3)cc2)c(C(=O)O)c1 | > 100 µM | 53 µM | – |
| O=C(O)c1cc([N+](=O)[O-])ccc1Nc1ccc(CCc2ccc(Cl)c(C(F)(F)F)c2)cc1 | 16 µM | 1 µM | – |
| Cc1ccc(CCCc2ccc(Nc3cc(F)ccc3C(=O)O)cc2)cc1C | 12 µM | 5.4 µM | – |
| CCCCN(CCCC)c1ccc(CCc2ccc(Nc3ccc([N+](=O)[O-])cc3C(=O)O)cc2)cc1 | 15 µM | 1 µM | – |
| O=C(O)c1ccccc1Nc1ccc(CCc2ccc(Cl)c(Cl)c2)cc1 | > 100 µM | 2 µM | Activity [3]: Active; Activity (Mus musculus [4]): 2.1%; Activity (Mus musculus [5]): 44% |
| O=C(O)c1ccccc1Nc1ccc(CCCc2ccc(Cl)c(Cl)c2)cc1 | 25 µM | 1 µM | Activity (Mus musculus [6]): 2.6%; Activity (Mus musculus [7]): 45%; Activity (Mus musculus [8]): 47% |
| O=C(O)c1c(Nc2ccc(CCc3ccc(Cl)c(Cl)c3)cc2)cccc1C(F)(F)F | 70 µM | 0.1 µM | – |
| O=C(O)c1ccccc1Nc1ccc(CCCc2cccc(Br)c2)cc1 | 2 µM | 3 µM | – |
| O=C(O)c1ccccc1Nc1ccc(CCc2ccc(Cl)cc2Cl)cc1 | > 100 µM | 51 µM | – |
| O=C(O)c1ccccc1Nc1ccc(CCN2CCC3CCCCC3C2)cc1 (stereo not given) | > 100 µM | 1 µM | – |
| Cc1ccc(CCc2ccc(Nc3ccccc3C(=O)O)cc2)cc1C | > 100 µM | 10 µM | – |
| Cc1ccc(Nc2ccc(CCc3ccc(Cl)c(Cl)c3)cc2)c(C(=O)O)c1 | > 100 µM | 2 µM | – |
| COc1ccc(CCCc2ccc(Nc3cc(F)ccc3C(=O)O)cc2)cc1 | 14 µM | 9 µM | – |
| Cc1ccc(CCCc2ccc(Nc3ccc([N+](=O)[O-])cc3C(=O)O)cc2)cc1C | 14 µM | 6 µM | – |
| Cc1ccc(CCCc2ccc(Nc3ccccc3C(=O)O)cc2)cc1 | 9 µM | 1 µM | – |
| O=C(O)c1cc([N+](=O)[O-])ccc1Nc1ccc(CCc2ccccc2)cc1 | 70 µM | 1.5 µM | – |
| O=C(O)c1ccccc1Nc1ccc(CCc2cc(Cl)cc(Cl)c2)cc1 | > 100 µM | 15 µM | – |
| O=C(O)c1cccc(C(F)(F)F)c1Nc1ccc(CCc2ccc(Cl)c(Cl)c2)cc1 | > 100 µM | 30 µM | – |

| Compound | IC50 [1] | IC50 [2] | also measured |
| --- | --- | --- | --- |
| O=C(O)c1cc(Nc2ccc(CCc3ccc(Cl)c(Cl)c3)cc2)ccc1F | > 100 µM | 3 µM | – |
| O=C(O)c1cc([N+](=O)[O-])ccc1Nc1ccc(CCc2cccc(Cl)c2)cc1 | 33 µM | 0.3 µM | – |
| COc1ccc(CCCc2ccc(Nc3ccccc3C(=O)O)cc2)cc1 | 30 µM | 17 µM | – |
| O=C(O)c1ccccc1Nc1ccc(CCCc2ccc(F)c(F)c2)cc1 | 8 µM | 5 µM | – |
| O=C(O)c1ccccc1Nc1ccc(CCCc2ccccc2)cc1 | 14 µM | 5 µM | – |
| O=C(O)c1cccnc1Nc1ccc(CCc2ccc(Cl)c(Cl)c2)cc1 | 7 µM | 2 µM | – |
| O=C(O)c1ccccc1Nc1ccc(CCCc2cccc(Cl)c2)cc1 | 4 µM | 3 µM | – |
| Cc1ccc(CCCc2ccc(Nc3ncccc3C(=O)O)cc2)cc1C | 14 µM | 9 µM | – |
| COC(=O)c1ccc(Nc2ccc(CCc3ccc(Cl)c(Cl)c3)cc2)cc1 | > 100 µM | > 100 µM | – |
| O=C(O)c1ccccc1Nc1ccc(CCCc2cc(Cl)cc(Cl)c2)cc1 | 3 µM | 3 µM | – |
| O=C(O)c1ccc(Nc2ccc(CCc3ccc(Cl)c(Cl)c3)cc2)cc1 | > 100 µM | 10 µM | – |
| COc1ccc(CCCc2ccc(Nc3ccc(F)cc3C(=O)O)cc2)cc1 | 14 µM | 10 µM | – |
| O=C(O)c1cc([N+](=O)[O-])ccc1Nc1ccc(CCc2ccccc2Cl)cc1 | 3 µM | 0.5 µM | – |
| O=C(O)c1ccccc1Nc1ccc(CCc2cccc(Cl)c2)cc1 | > 100 µM | 19 µM | – |
| O=C(O)c1cc([N+](=O)[O-])ccc1Nc1ccc(CCCc2ccc(Cl)c(Cl)c2)cc1 | > 100 µM | 1 µM | – |
| O=C(O)c1ccccc1Nc1ccc(CCc2ccc(Cl)cc2)cc1 | > 100 µM | 3 µM | – |
| O=C(O)c1cc(Nc2ccc(CCc3ccc(Cl)c(Cl)c3)cc2)ccc1C(F)(F)F | > 100 µM | 35 µM | – |
| O=C(O)c1cc([N+](=O)[O-])ccc1Nc1ccc(CCc2ccc(F)c(C(F)(F)F)c2)cc1 | 3 µM | 0.8 µM | – |
| O=C(O)c1ccccc1Nc1ccc(CCCc2ccc(Cl)cc2)cc1 | 3 µM | 2 µM | – |
| O=C(O)c1ccccc1Nc1ccc(CCc2ccccc2Cl)cc1 | > 100 µM | 5 µM | – |
